Measurements pooled from the literature.
Lines come from different studies, so protocols differ.

species	sample	route	dose	time	notes	concentration	Structure (SMILES)
CD-1 mouse	lung	intravenous	10 mg/kg	24 h	–	15 ng/mL	O=c1nc(N2CCN(CC3CCCCC3)CC2)sc2c([N+](=O)[O-])cc(C(F)(F)F)cc12
male Swiss mouse	plasma	oral	30 mg/kg	30 min	single dose	14800 ng/mL	O=C(O)C1CCN(c2ncc(-c3ccc4c(c3)OCCCO4)s2)CC1
mouse	brain	intraperitoneal	20 mg/kg	7 days	–	0 nM	CC(C)Cc1nn(C)c(=O)c2c(SCCCO)n(Cc3cccc4ccccc34)cc12
female BALB/c mouse	plasma	oral	50 mg/kg	15 min	–	2130 ng/mL	c1ccc(-c2nc(N3CCC(c4ccccn4)C3)c3ccccc3n2)nc1 (centres unmarked)
male Swiss mouse	plasma	oral	30 mg/kg	15 min	single dose	416 ng/mL	CC(C)Oc1cccc(-c2cnc(N3CCC(C(N)=O)CC3)s2)c1
BALB/c mouse	brain	intravenous	25 mg/kg	6 h	–	1.85 ng/g	CC(C)CN(C[C@@H](O)[C@H](Cc1ccccc1)NC(=O)O[C@H]1CO[C@H]2OCC[C@H]21)S(=O)(=O)c1ccc(N)cc1
female BALB/c mouse	plasma	oral	50 mg/kg	24 h	–	79 ng/mL	CC(C)(Nc1nc(-c2ccccn2)nc2ccccc12)c1ccccn1
female BALB/c mouse	plasma	intraperitoneal	10 mg/kg	1 h	–	1290 ng/mL	O=S(=O)(c1ccc(-c2ccc3nccc(Nc4ccncn4)c3c2)cc1)N1CCOCC1
